Activity calls are given as the source filed them. The rule behind the calls is not given here.
Assays:
[1] = test system: Mus musculus; experiment: Antinociceptive activity in Swiss mouse assessed as inhibition of acetic acid-induced abdominal constrictions at 100 umol/kg, po administered 40 mins before acetic acid challenge measured for 25 mins relative to control; type: functional; conditions: Abdomen
Summary of the method: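 Mice were dosed at 100 µmol/kg po in arabic gum (10 mL/kg), 40 min before 0.6% v/v acetic acid ip (0.1 mL/10 g). Writhes (abdominal contraction, pelvic rotation, hind-limb extension) were counted for 20 min starting 5 min post-injection. Results are expressed as % inhibition versus vehicle controls. Groups of 6 (control 10), ANOVA/Dunnett.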

[2] = test system: Mus musculus; experiment: Analgesic activity against formalin-induced acute pain in Swiss mouse assessed inhibition of nociception at 100 umol/kg, po administered 40 mins before formalin challenge measured for 15 to 30 mins relative to control; type: functional
Summary of the method: (§1)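 Mice, 6 per group, received 20 µL of 2.5% formalin (0.92% formaldehyde in saline) into the ventral surface of the right hind paw. Dosing was 100 µmol/kg po in arabic gum vehicle (10 mL/kg), 40 min beforehand. Time spent licking the injected paw was recorded over 0–5 min (neurogenic phase) and 15–30 min (inflammatory phase). Data are mean ± S.E.M., ANOVA/Dunnett versus vehicle.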

[3] = test system: Mus musculus; experiment: Analgesic activity in Swiss mouse assessed as increase in latency of paw licking at 100 umol/kg, po after 60 mins measured for 60 seconds by hot plate test (reference value: 4.9 +/- 0.5 seconds); type: functional
[4] = test system: Mus musculus; experiment: Analgesic activity in Swiss mouse assessed as increase in latency of paw licking at 100 umol/kg, po after 90 mins measured for 60 seconds by hot plate test (reference value: 5.9 +/- 0.8 seconds); type: functional
[5] = test system: Mus musculus; experiment: Analgesic activity in Swiss mouse assessed as increase in latency of paw licking at 100 umol/kg, po after 120 mins measured for 60 seconds by hot plate test (reference value: 5.6 +/- 0.5 seconds); type: functional
[6] = test system: Mus musculus; experiment: Analgesic activity in Swiss mouse assessed as increase in latency of paw licking at 100 umol/kg, po after 150 mins measured for 60 seconds by hot plate test (reference value: 5.1 +/- 0.4 seconds); type: functional
[7] = test system: Mus musculus; experiment: Antiedematogenic activity in Swiss mouse assessed as inhibition of capsaicin-induced ear edema at 100 umol/kg, po administered 40 mins before capsaicin challenge measured after 30 mins relative to control
[8] = test system: Mus musculus; experiment: Antiedematogenic activity in Swiss mouse assessed as decrease of capsaicin-induced ear edema weight at 100 umol/kg, po administered 40 mins before capsaicin challenge measured after 30 mins relative to control; design: scale not given: the % may be the effect or the level left
[9] = test system: Mus musculus; experiment: Analgesic activity against formalin-induced acute pain in Swiss mouse assessed as decrease of time spent in paw licking at 100 umol/kg, po administered 40 mins before formalin challenge measured for 15 to 30 mins; type: functional, organism-based; summary of the method: as §1
[10] = test system: Rattus norvegicus; experiment: Antiinflammatory effect in complete Freund's adjuvant-induced Wistar rat arthritis model assessed as inhibition of paw edema at 100 umol/kg, po daily once administered on day 14 post adjuvant challenge measured on day 16 post adjuvant challenge; type: functional, organism-based
Summary of the method: (§2)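 Wistar rats (130–170 g) received 0.1 mL complete Freund's adjuvant into the right paw. On day 13, arthritic rats were grouped (n=6) with matched scores. Dosing was 100 µmol/kg po daily from day 14 to 21, with arabic gum vehicle (10 mL/kg) for controls. Paw volume was measured by […] on days 1 and 14–21. Data are mean ± S.E.M., ANOVA/Dunnett.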

[11] = test system: Rattus norvegicus; experiment: Antiinflammatory effect in complete Freund's adjuvant-induced Wistar rat arthritis model assessed as inhibition of paw edema at 100 umol/kg, po daily once administered on day 14 post adjuvant challenge measured on day 17 post adjuvant challenge; type: functional, organism-based; summary of the method: as §2
[12] = test system: Rattus norvegicus; experiment: Antiinflammatory effect in complete Freund's adjuvant-induced Wistar rat arthritis model assessed as inhibition of paw edema at 100 umol/kg, po daily once administered on day 14 post adjuvant challenge measured on day 21 post adjuvant challenge; type: functional, organism-based; summary of the method: as §2
[13] = test system: Mus musculus; experiment: Analgesic activity against formalin-induced acute pain in Swiss mouse assessed as decrease of time spent in paw licking at 100 umol/kg, po administered 40 mins before formalin challenge measured for 0 to 5 mins; type: functional, organism-based
Summary of the method: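 Male or female adult Swiss mice (20–30 g, 6–8 weeks), groups of 6, dosed orally in arabic gum vehicle (10 mL/kg) 40 min before 20 µL of 2.5% formalin (0.92% formaldehyde in saline) into ventral surface of right hind paw. Paw-licking time recorded 0–5 min (neurogenic phase) after injection; mean ± S.E.M. versus vehicle controls, ANOVA with Dunnett test.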

Row | Structure (SMILES) | inhibition in vivo at 100 µmol/kg [1] [%] | inhibition in vivo at 100 µmol/kg [2] [%] | Time [3] [s] | Time [4] [s] | Time [5] [s] | Time [6] [s] | inhibition in vivo at 100 µmol/kg [7] [%] | Activity [8] [%] | Activity [9] | Activity [10] | Activity [11] | Activity [12] | Activity [13]
1 | O=C(N/N=C/c1ccc2ccccc2c1)c1cnccn1 | 68.4 | 68 | 2.8 | 3.5 | 4.4 | 4.5 | 35.4 | 37.8 |  |  |  |  | 
2 | O=C(N/N=C/c1ccc([N+](=O)[O-])cc1)c1cnccn1 | 40.4 | 44.4 | 3.1 | 5.4 | 4.9 | 4.9 | 41.9 | 34 | Active |  |  |  | 
3 | CC(C)c1ccc(/C=N/NC(=O)c2cnccn2)cc1 | 67.6 | 66.5 | 3.3 | 4.7 | 5.2 | 4.6 | 46.6 | 31.2 | Active |  |  |  | 
4 | O=C(N/N=C/c1ccc(F)cc1)c1cnccn1 | 74.5 | 72.3 | 4.6 | 5.4 | 4.8 | 3.1 | 33.1 | 39.1 | Active |  |  |  | 
5 | COc1cc(/C=N/NC(=O)c2cnccn2)ccc1O | 47 | 31.8 | 2.6 | 3.2 | 3.4 | 4.4 | 63.5 | 21.3 |  |  |  |  | 
6 | O=C(N/N=C/c1ccc(C(F)(F)F)cc1)c1cnccn1 | 54.5 | 27.7 | 3.1 | 3.9 | 2.4 | 4 | 48.3 | 30.2 |  |  |  |  | 
7 | CC(C)(C)c1cc(/C=N/NC(=O)c2cnccn2)cc(C(C)(C)C)c1O | 71.6 | 26.8 | 2.7 | 3.4 | 3.4 | 5.4 | 32.3 | 39.5 |  |  |  |  | 
8 | COc1ccc(/C=N/NC(=O)c2cnccn2)cc1O | 64.8 | 14.7 | 2 | 4 | 1.9 | 4.7 | 27 | 42.8 |  |  |  |  | 
9 | O=C(N/N=C/c1ccncc1)c1cnccn1 | 40.4 | 58.4 | 3.5 | 3.2 | 5.4 | 4.5 | 32.3 | 45.7 | Active |  |  |  | 
10 | O=C(N/N=C/c1ccc2c(c1)OCO2)c1cnccn1 | 78.2 | 46.7 | 2.4 | 3 | 4.4 | 3.2 | 44.7 | 32.3 | Active |  |  |  | 
11 | O=C(N/N=C/c1cc(=O)c2ccccc2o1)c1cnccn1 | 86.3 | 52.7 | 2.5 | 3.5 | 6.2 | 4.2 | 55.3 | 26.1 | Active |  |  |  | 
12 | O=C(N/N=C/c1ccccn1)c1cnccn1 | 75.5 | 56.4 | 2.4 | 4.4 | 4.5 | 3 | 44.9 | 32.2 | Active |  |  |  | 
13 | CC(C)c1ccc(/C=N/NC(=O)c2nc3ccccc3nc2-c2ccccc2)cc1 | 77.3 | 66.5 | 4.6 | 5 | 5.4 | 4.3 | 47.5 | 30.7 |  |  |  |  | 
14 | O=C(N/N=C/c1ccccc1)c1cnccn1 | 42.4 | 60.8 | 4.4 | 4.2 | 4 | 5.2 | 30.5 | 40.6 | Active |  |  |  | 
15 | COc1cc(/C=N/NC(=O)c2cnccn2)cc(OC)c1OC | 97.1 | 86 | 4 | 4.8 | 4.3 | 5.3 | 70 | 17.6 | Active | Active | Active | Active | 
16 | O=C(N/N=C/c1c2ccccc2cc2ccccc12)c1cnccn1 | 33.6 | 45.8 | 3.7 | 6.2 | 5.6 | 6.6 | 54.7 | 26.5 |  |  |  |  | 
17 | O=C1CCC(N2C(=O)c3ccccc3C2=O)C(=O)N1 (configuration not stated) [THALIDOMIDE] | 73.3 | 66.7 | 4.8 | 7.5 | 6.8 | 5.9 | 25.2 | 46.6 |  | Active | Active | Active | 
18 | O=C(N/N=C/c1ccc(O)cc1)c1cnccn1 | 61.4 | 16.7 | 3.1 | 3.4 | 5.3 | 4 | 42.3 | 33.7 |  |  |  |  | 
19 | Cc1ccc(-c2cc(C(F)(F)F)nn2-c2ccc(S(N)(=O)=O)cc2)cc1 [CELECOXIB] | 56.9 | 68.4 | 5.5 | 5.7 | 4.4 | 3.8 | 56.4 | 25.5 |  |  |  |  | 
20 | O=C(N/N=C/c1ccccc1O)c1cnccn1 | 73.1 | 16.2 | 4 | 5.2 | 6.4 | 5.2 | 42 | 33.9 |  |  |  |  | Active
21 | COc1ccc2c(c1)c(CC(=O)O)c(C)n2C(=O)c1ccc(Cl)cc1 [INDOMETHACIN] | 73.1 | 39 |  |  |  |  | 49.3 | 29.7 |  |  |  |  | 
22 | COc1ccc(/C=N/NC(=O)c2cnccn2)cc1OC | 73.6 | 29.1 | 4.8 | 4.2 | 6.3 | 3.8 | 49.6 | 29.5 |  |  |  |  | 
23 | O=C(N/N=C/c1ccc(-c2ccccc2)cc1)c1cnccn1 | 57.3 | 46.9 | 2.7 | 3.5 | 4 | 4.5 | 47.7 | 32.9 | Active |  |  |  | 
